ChEMBL document CHEMBL5329156, “Discovery and development of novel substituted monohydrazides as potent antifungal agents” (RSC Med Chem, 2023)
Values after ≈ are worked out from the molar mass of the structure shown. Active and inactive are the calls of the source. The calls are words filed in the database; no cut-off is given here.

Legend:
Candida albicans [1] = test: Antifungal activity against Candida albicans ATCC 10231 assessed as fungal growth inhibition by double dilution method; format: functional
Method in brief: (§1)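 Broth microdilution after CLSI M27-A3/M38-A2 with minor changes. Single colony grown overnight in YPD at 35 °C, 200 rpm. Compound final range 0.06-31.3 µg/mL; incubated 48 h at 35 °C.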

Candida albicans [2] = test: Antifungal activity against Candida albicans ATCC 64124 assessed as fungal growth inhibition by double dilution method; format: functional
Method in brief: (§2)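 Broth microdilution after CLSI M27-A3/M38-A2 with minor modifications. A single colony was grown overnight in YPD at 35 °C with shaking at 200 rpm. Cells were mixed 1:1 with compound (final 0.06-31.3 µg/mL, from DMSO stocks) and incubated 48 h at 35 °C.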

Candida albicans [3] = test: Antifungal activity against itraconazole/fluconazole susceptible Candida albicans ATCC MYA-2876 assessed as fungal growth inhibition by double dilution method; format: functional; method in brief: as §2
Candida albicans [4] = test: Antifungal activity against itraconazole/fluconazole resistant Candida albicans ATCC 90819 assessed as fungal growth inhibition by double dilution method; format: functional; method in brief: as §2
Candida albicans [5] = test: Antifungal activity against itraconazole/fluconazole susceptible Candida albicans ATCC MYA-2310 assessed as fungal growth inhibition by double dilution method; format: functional; method in brief: as §2
Candida albicans [6] = test: Antifungal activity against itraconazole/fluconazole resistant Candida albicans ATCC MYA-1237 assessed as fungal growth inhibition by double dilution method; format: functional; method in brief: as §2
Candida albicans [7] = test: Antifungal activity against itraconazole/fluconazole resistant Candida albicans ATCC MYA-1003 assessed as fungal growth inhibition by double dilution method; format: functional; method in brief: as §2
Nakaseomyces glabratus [8] = test: Antifungal activity against Candida glabrata ATCC 2001 assessed as fungal growth inhibition by double dilution method; format: functional; method in brief: as §1
Pichia kudriavzevii [9] = test: Antifungal activity against Pichia kudriavzevii ATCC 6258 assessed as fungal growth inhibition by double dilution method; format: functional; method in brief: as §1
Nakaseomyces glabratus [10] = test: Antifungal activity against Candida glabrata ATCC 22019 assessed as fungal growth inhibition by double dilution method; format: functional; method in brief: as §1
[Candida] auris [11] = Antifungal activity against Candida auris AR Bank # 0384 assessed as fungal growth inhibition by double dilution method; format: functional; settings: Candidozyma auris; method in brief: as §1
[Candida] auris [12] = Antifungal activity against Candida auris AR Bank # 0390 assessed as fungal growth inhibition by double dilution method; format: functional; settings: Candidozyma auris; method in brief: as §1
Cryptococcus neoformans = test: Antifungal activity against Cryptococcus neoformans ATCC MYA-895 assessed as fungal growth inhibition by double dilution method; format: functional; method in brief: as §1
Aspergillus terreus = test: Antifungal activity against Aspergillus terreus ATCC MYA-3633 assessed as fungal growth inhibition by double dilution method; format: functional
Aspergillus fumigatus [13] = test: Antifungal activity against Aspergillus fumigatus NRRL 163 assessed as fungal growth inhibition by double dilution method; format: functional
Aspergillus flavus = test: Antifungal activity against Aspergillus flavus ATCC MYA-3631 assessed as fungal growth inhibition by double dilution method; format: functional
Aspergillus nidulans = test: Antifungal activity against Aspergillus nidulans ATCC 38163 assessed as fungal growth inhibition by double dilution method; format: functional
Aspergillus fumigatus [14] = test: Antifungal activity against Aspergillus fumigatus NRRL 5109 assessed as fungal growth inhibition by double dilution method; format: functional
Aspergillus fumigatus [15] = test: Antifungal activity against Aspergillus fumigatus NRRL 6113 assessed as fungal growth inhibition by double dilution method; format: functional
[Candida] auris [16] = Antifungal activity against Candida auris AR Bank # 381 assessed as fungal growth inhibition by double dilution method; format: functional; settings: Candidozyma auris; method in brief: as §1
[Candida] auris [17] = Antifungal activity against Candida auris AR Bank # 382 assessed as fungal growth inhibition by double dilution method; format: functional; settings: Candidozyma auris; method in brief: as §1
[Candida] auris [18] = Antifungal activity against Candida auris AR Bank # 383 assessed as fungal growth inhibition by double dilution method; format: functional; settings: Candidozyma auris; method in brief: as §1
[Candida] auris [19] = Antifungal activity against Candida auris AR Bank # 384 assessed as fungal growth inhibition by double dilution method; format: functional; settings: Candidozyma auris; method in brief: as §1
[Candida] auris [20] = Antifungal activity against Candida auris AR Bank # 385 assessed as fungal growth inhibition by double dilution method; format: functional; settings: Candidozyma auris; method in brief: as §1
[Candida] auris [21] = Antifungal activity against Candida auris AR Bank # 386 assessed as fungal growth inhibition by double dilution method; format: functional; settings: Candidozyma auris; method in brief: as §1
[Candida] auris [22] = Antifungal activity against Candida auris AR Bank # 387 assessed as fungal growth inhibition by double dilution method; format: functional; settings: Candidozyma auris; method in brief: as §1
[Candida] auris [23] = Antifungal activity against Candida auris AR Bank # 388 assessed as fungal growth inhibition by double dilution method; format: functional; settings: Candidozyma auris; method in brief: as §1
[Candida] auris [24] = Antifungal activity against Candida auris AR Bank # 389 assessed as fungal growth inhibition by double dilution method; format: functional; settings: Candidozyma auris; method in brief: as §1
[Candida] auris [25] = Antifungal activity against Candida auris AR Bank # 390 assessed as fungal growth inhibition by double dilution method; format: functional; settings: Candidozyma auris; method in brief: as §1
Candida duobushaemulonii [26] = test: Antifungal activity against Candida duobushaemulonii AR Bank # 391 assessed as fungal growth inhibition by double dilution method; format: functional; settings: Candidozyma duobushaemuli; method in brief: as §1
Candida duobushaemulonii [27] = test: Antifungal activity against Candida duobushaemulonii AR Bank # 392 assessed as fungal growth inhibition by double dilution method; format: functional; settings: Candidozyma duobushaemuli; method in brief: as §1
[Candida] haemuloni [28] = Antifungal activity against Candida haemulonii AR Bank # 393 assessed as fungal growth inhibition by double dilution method; format: functional; settings: Candidozyma haemuli; method in brief: as §1
Candida duobushaemulonii [29] = test: Antifungal activity against Candida duobushaemulonii AR Bank # 394 assessed as fungal growth inhibition by double dilution method; format: functional; settings: Candidozyma duobushaemuli; method in brief: as §1
[Candida] haemuloni [30] = Antifungal activity against Candida haemulonii AR Bank # 395 assessed as fungal growth inhibition by double dilution method; format: functional; settings: Candidozyma haemuli; method in brief: as §1
Kodamaea ohmeri = test: Antifungal activity against Kodamaea ohmeri AR Bank # 396 assessed as fungal growth inhibition by double dilution method; format: functional; method in brief: as §1
Pichia kudriavzevii [31] = test: Antifungal activity against Pichia kudriavzevii AR Bank # 397 assessed as fungal growth inhibition by double dilution method; format: functional; method in brief: as §1
Clavispora lusitaniae = test: Antifungal activity against Clavispora lusitaniae AR Bank # 398 assessed as fungal growth inhibition by double dilution method; format: functional; method in brief: as §1
Saccharomyces cerevisiae [32] = test: Antifungal activity against Saccharomyces cerevisiae AR Bank # 399 assessed as fungal growth inhibition by double dilution method; format: functional; method in brief: as §1
Saccharomyces cerevisiae [33] = test: Antifungal activity against Saccharomyces cerevisiae AR Bank # 400 assessed as fungal growth inhibition by double dilution method; format: functional; method in brief: as §1
Candida albicans [34] = test: Antibiofilm activity against Candida albicans ATCC 10231 assessed as reduction in biofilm production at 1.96 to 3.9 microg/ml by biofilm formation assay; format: functional, organism-based; settings: dose 1.96-3.9 µg/ml

Structure (SMILES): O=C(NNc1cc(Cl)cc(Cl)c1)c1ccccn1
- MIC (Candida albicans [1]): 0.24 µg/mL (≈ 0.851 µM)
- MIC (Candida albicans [2]): 1.95 µg/mL (≈ 6.91 µM)
- MIC (Candida albicans [3]): 1.95 µg/mL (≈ 6.91 µM)
- MIC (Candida albicans [4]): 0.98 µg/mL (≈ 3.47 µM)
- MIC (Candida albicans [5]): 1.95 µg/mL (≈ 6.91 µM)
- MIC (Candida albicans [6]): 3.9 µg/mL (≈ 13.8 µM)
- MIC (Candida albicans [7]): 1.95 µg/mL (≈ 6.91 µM)
- MIC (Nakaseomyces glabratus [8]): 7.8 µg/mL (≈ 27.6 µM)
- MIC (Pichia kudriavzevii [9]): 0.98 µg/mL (≈ 3.47 µM)
- MIC (Nakaseomyces glabratus [10]): 1.95 µg/mL (≈ 6.91 µM)
- MIC ([Candida] auris [11]): 7.8 µg/mL (≈ 27.6 µM)
- MIC ([Candida] auris [12]): 1.95 µg/mL (≈ 6.91 µM)
- MIC (Cryptococcus neoformans): 0.49 µg/mL (≈ 1.74 µM)
- MIC (Aspergillus terreus): 1.95 µg/mL (≈ 6.91 µM)
- MIC (Aspergillus fumigatus [13]): > 31.3 µg/mL
- MIC (Aspergillus flavus): > 31.3 µg/mL
- MIC (Aspergillus nidulans): 0.49 µg/mL (≈ 1.74 µM)
- MIC (Aspergillus fumigatus [14]): > 31.3 µg/mL
- MIC (Aspergillus fumigatus [15]): > 31.3 µg/mL
- MIC ([Candida] auris [16]): 3.9 µg/mL (≈ 13.8 µM)
- MIC ([Candida] auris [17]): 0.98 µg/mL (≈ 3.47 µM)
- MIC ([Candida] auris [18]): 1.95 µg/mL (≈ 6.91 µM)
- MIC ([Candida] auris [19]): 7.8 µg/mL (≈ 27.6 µM)
- MIC ([Candida] auris [20]): 1.95 µg/mL (≈ 6.91 µM)
- MIC ([Candida] auris [21]): 0.98 µg/mL (≈ 3.47 µM)
- MIC ([Candida] auris [22]): 0.98 µg/mL (≈ 3.47 µM)
- MIC ([Candida] auris [23]): 3.9 µg/mL (≈ 13.8 µM)
- MIC ([Candida] auris [24]): 1.95 µg/mL (≈ 6.91 µM)
- MIC ([Candida] auris [25]): 3.9 µg/mL (≈ 13.8 µM)
- MIC (Candida duobushaemulonii [26]): 0.98 µg/mL (≈ 3.47 µM)
- MIC (Candida duobushaemulonii [27]): 0.98 µg/mL (≈ 3.47 µM)
- MIC ([Candida] haemuloni [28]): 0.24 µg/mL (≈ 0.851 µM)
- MIC (Candida duobushaemulonii [29]): 0.49 µg/mL (≈ 1.74 µM)
- MIC ([Candida] haemuloni [30]): 0.24 µg/mL (≈ 0.851 µM)
- MIC (Kodamaea ohmeri): 0.49 µg/mL (≈ 1.74 µM)
- MIC (Pichia kudriavzevii [31]): 0.49 µg/mL (≈ 1.74 µM)
- MIC (Clavispora lusitaniae): 3.9 µg/mL (≈ 13.8 µM)
- MIC (Saccharomyces cerevisiae [32]): 3.9 µg/mL (≈ 13.8 µM)
- MIC (Saccharomyces cerevisiae [33]): 3.9 µg/mL (≈ 13.8 µM)
- Activity (Candida albicans [34]): inactive

Structure (SMILES): COc1cccc(NNC(=O)c2ccccn2)c1
- MIC (Candida albicans [1]): 0.24 µg/mL (≈ 0.987 µM)
- MIC (Candida albicans [2]): 0.98 µg/mL (≈ 4.03 µM)
- MIC (Candida albicans [3]): 0.98 µg/mL (≈ 4.03 µM)
- MIC (Candida albicans [4]): 1.95 µg/mL (≈ 8.02 µM)
- MIC (Candida albicans [5]): 1.95 µg/mL (≈ 8.02 µM)
- MIC (Candida albicans [6]): 1.95 µg/mL (≈ 8.02 µM)
- MIC (Candida albicans [7]): 0.98 µg/mL (≈ 4.03 µM)
- MIC (Nakaseomyces glabratus [8]): 15.6 µg/mL (≈ 64.1 µM)
- MIC (Pichia kudriavzevii [9]): 0.49 µg/mL (≈ 2.01 µM)
- MIC (Nakaseomyces glabratus [10]): 3.9 µg/mL (≈ 16 µM)
- MIC ([Candida] auris [11]): 0.98 µg/mL (≈ 4.03 µM)
- MIC ([Candida] auris [12]): 0.98 µg/mL (≈ 4.03 µM)
- MIC (Cryptococcus neoformans): 0.24 µg/mL (≈ 0.987 µM)
- MIC (Aspergillus terreus): 3.9 µg/mL (≈ 16 µM)
- MIC (Aspergillus fumigatus [13]): 7.8 µg/mL (≈ 32.1 µM)
- MIC (Aspergillus flavus): > 31.3 µg/mL
- MIC (Aspergillus nidulans): 1.95 µg/mL (≈ 8.02 µM)
- MIC (Aspergillus fumigatus [14]): 3.9 µg/mL (≈ 16 µM)
- MIC (Aspergillus fumigatus [15]): > 31.3 µg/mL
- MIC ([Candida] auris [16]): 3.9 µg/mL (≈ 16 µM)
- MIC ([Candida] auris [17]): 0.98 µg/mL (≈ 4.03 µM)
- MIC ([Candida] auris [18]): 0.98 µg/mL (≈ 4.03 µM)
- MIC ([Candida] auris [19]): 0.98 µg/mL (≈ 4.03 µM)
- MIC ([Candida] auris [20]): 3.9 µg/mL (≈ 16 µM)
- MIC ([Candida] auris [21]): 0.49 µg/mL (≈ 2.01 µM)
- MIC ([Candida] auris [22]): 0.49 µg/mL (≈ 2.01 µM)
- MIC ([Candida] auris [23]): 3.9 µg/mL (≈ 16 µM)
- MIC ([Candida] auris [24]): 0.49 µg/mL (≈ 2.01 µM)
- MIC ([Candida] auris [25]): 0.98 µg/mL (≈ 4.03 µM)
- MIC (Candida duobushaemulonii [26]): 1.95 µg/mL (≈ 8.02 µM)
- MIC (Candida duobushaemulonii [27]): 1.95 µg/mL (≈ 8.02 µM)
- MIC ([Candida] haemuloni [28]): 0.49 µg/mL (≈ 2.01 µM)
- MIC (Candida duobushaemulonii [29]): 0.98 µg/mL (≈ 4.03 µM)
- MIC ([Candida] haemuloni [30]): 0.49 µg/mL (≈ 2.01 µM)
- MIC (Kodamaea ohmeri): 0.49 µg/mL (≈ 2.01 µM)
- MIC (Pichia kudriavzevii [31]): 0.49 µg/mL (≈ 2.01 µM)
- MIC (Clavispora lusitaniae): 1.95 µg/mL (≈ 8.02 µM)
- MIC (Saccharomyces cerevisiae [32]): 7.8 µg/mL (≈ 32.1 µM)
- MIC (Saccharomyces cerevisiae [33]): 7.8 µg/mL (≈ 32.1 µM)
- Activity (Candida albicans [34]): Active
